Measurements from ChEMBL document CHEMBL1158122, “Anti-inflammatory, anti-tumor-promoting, and cytotoxic activities of constituents of marigold (Calendula officinalis) flowers” (J Nat Prod, 2006).

How the values were obtained:
[1] = test system: RXF 393; test: Cytotoxicity against human […] cells after 48 hrs by SRB assay; type: functional; conditions: RXF 393, 48 h
[2] = test system: NCI/ADR-RES; test: Cytotoxicity against human NCI/ADR-RES cells after 48 hrs by SRB assay; type: functional
[3] = test system: IGROV-1; test: Cytotoxicity against human IGROV1 cells after 48 hrs by SRB assay; type: functional; conditions: IGROV-1, 48 h
[4] = test system: SK-MEL-5; test: Cytotoxicity against human SK-MEL-5 cells after 48 hrs by SRB assay; type: functional; conditions: SK-MEL-5, 48 h
[5] = test system: OVCAR-8; test: Cytotoxicity against human OVCAR8 cells after 48 hrs by SRB assay; type: functional; conditions: OVCAR-8, 48 h
[6] = test system: MCF7; test: Cytotoxicity against human MCF7 cells after 48 hrs by SRB assay; type: functional; conditions: MCF7, 48 h
[7] = test system: UACC-62; test: Cytotoxicity against human UACC-62 cells after 48 hrs by SRB assay; type: functional; conditions: UACC-62, 48 h
Procedure, shortened: (§1)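 Tested in the NCI panel of 60 human tumour cell lines covering lung, colon, melanoma, renal, ovarian, breast and leukaemia. At least five concentrations were run in 10-fold dilutions starting from 10^-4 M. Exposure was continuous for 48 h. Growth or viability was estimated by sulforhodamine B protein staining, and GI50 values were reported.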

[8] = test system: SF-268; test: Cytotoxicity against human SF-268 cells after 48 hrs by SRB assay; type: functional; conditions: SF-268, 48 h
[9] = Cytotoxicity against human Raji cells assessed as cell viability at 10 molar ratio; type: cell-based; conditions: read-out: Activity
Procedure, shortened: (§2)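 Raji cells were treated with 32 pmol TPA to induce EBV early antigen activation. The test agent was added at 10, 100, 500 or 1000 mol ratio relative to TPA, and Raji cell viability was measured alongside EA activation.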

[10] = test system: OVCAR-5; test: Cytotoxicity against human OVCAR5 cells after 48 hrs by SRB assay; type: functional; conditions: OVCAR-5, 48 h
[11] = test system: HOP-62; test: Cytotoxicity against human HOP-62 cells after 48 hrs by SRB assay; type: functional; conditions: HOP-62, 48 h
[12] = test system: Malme-3M; test: Cytotoxicity against human MALME-3M cells after 48 hrs by SRB assay; type: functional
[13] = test system: UO-31; test: Cytotoxicity against human UO-31 cells after 48 hrs by SRB assay; type: functional; conditions: UO-31, 48 h; procedure, shortened: as §1
[14] = test system: SW-620; test: Cytotoxicity against human SW620 cells after 48 hrs by SRB assay; type: functional; conditions: SW-620, 48 h
[15] = test system: 786-0; test: Cytotoxicity against human 786-0 cells after 48 hrs by SRB assay; type: functional; conditions: 786-0, 48 h
[16] = test system: Raji; test: Inhibition of TPA-induced EBV-early antigen activation in human Raji cells at 10 molar ratio relative to TPA; type: cell-based; parameters: scale not given: the % may be the effect or the level left; conditions: human gammaherpesvirus 4
[17] = test system: NCI-H226; test: Cytotoxicity against human NCI-H226 cells after 48 hrs by SRB assay; type: functional; conditions: NCI-H226, 48 h
[18] = test system: TK-10; test: Cytotoxicity against human TK-10 cells after 48 hrs by SRB assay; type: functional; conditions: TK-10, 48 h; procedure, shortened: as §1
[19] = test system: SN12C; test: Cytotoxicity against human SN12C cells after 48 hrs by SRB assay; type: functional
[20] = test system: MDA-MB-231; test: Cytotoxicity against human MDA-MB-231 cells after 48 hrs by SRB assay; type: functional; conditions: MDA-MB-231, 48 h
[21] = test system: Raji; test: Inhibition of TPA-induced EBV-early antigen activation in human Raji cells at 500 molar ratio relative to TPA; type: cell-based; parameters: scale not given: the % may be the effect or the level left; conditions: human gammaherpesvirus 4
[22] = test system: SK-MEL-2; test: Cytotoxicity against human SK-MEL-2 cells after 48 hrs by SRB assay; type: functional; conditions: SK-MEL-2, 48 h
[23] = test system: KM12; test: Cytotoxicity against human KM12 cells after 48 hrs by SRB assay; type: functional; conditions: KM12, 48 h
[24] = test system: OVCAR-3; test: Cytotoxicity against human OVCAR-3 cells after 48 hrs by SRB assay; type: functional; conditions: OVCAR-3, 48 h
[25] = test system: PC-3; test: Cytotoxicity against human PC-3 cells after 48 hrs by SRB assay; type: functional; conditions: PC-3, 48 h
[26] = test system: SF-295; test: Cytotoxicity against human SF-295 cells after 48 hrs by SRB assay; type: functional; conditions: SF-295, 48 h
[27] = test system: UACC-257; test: Cytotoxicity against human UACC-257 cells after 48 hrs by SRB assay; type: functional; conditions: UACC-257, 48 h; procedure, shortened: as §1
[28] = test system: CCRF-CEM; test: Cytotoxicity against human CCRF-CEM cells after 48 hrs by SRB assay; type: functional
[29] = test system: NCI-H460; test: Cytotoxicity against human NCI-H460 cells after 48 hrs by SRB assay; type: functional; conditions: NCI-H460, 48 h
[30] = test system: NCI-H522; test: Cytotoxicity against human NCI-H522 cells after 48 hrs by SRB assay; type: functional; conditions: NCI-H522, 48 h
[31] = test system: NCI-H322M; test: Cytotoxicity against human NCI-H322M cells after 48 hrs by SRB assay; type: functional
[32] = test system: A549; test: Cytotoxicity against human A549 cells after 48 hrs by SRB assay; type: functional; conditions: A549, 48 h
[33] = test system: T47D; test: Cytotoxicity against human T47D cells after 48 hrs by SRB assay; type: functional; procedure, shortened: as §1
[34] = test system: RPMI-8226; test: Cytotoxicity against human RPMI8226 cells after 48 hrs by SRB assay; type: functional; conditions: RPMI-8226, 48 h
[35] = Cytotoxicity against human HCT 116 cells after 48 hrs by SRB assay; type: functional; conditions: HCT-116, 48 h
[36] = test system: K562; test: Cytotoxicity against human K-562 cells after 48 hrs by SRB assay; type: functional; conditions: K562, 48 h
[37] = test system: Raji; test: Inhibition of TPA-induced EBV-early antigen activation in human Raji cells at 1000 molar ratio relative to TPA; type: cell-based; parameters: scale not given: the % may be the effect or the level left; conditions: human gammaherpesvirus 4
[38] = test system: U-251; test: Cytotoxicity against human U251 cells after 48 hrs by SRB assay; type: functional; conditions: U-251, 48 h; procedure, shortened: as §1
[39] = Cytotoxicity against human Hs 578T cells after 48 hrs by SRB assay; type: functional
[40] = test system: HCT-15; test: Cytotoxicity against human HCT-15 cells after 48 hrs by SRB assay; type: functional; conditions: HCT-15, 48 h
[41] = Inhibition of TPA-induced EBV-early antigen activation in human Raji cells relative to TPA; type: cell-based, human gammaherpesvirus 4
[42] = test system: BT-549; test: Cytotoxicity against human BT-549 cells after 48 hrs by SRB assay; type: functional; conditions: BT-549, 48 h
[43] = test system: Raji; test: Inhibition of TPA-induced EBV-early antigen activation in human Raji cells at 100 molar ratio relative to TPA; type: cell-based; parameters: scale not given: the % may be the effect or the level left; conditions: human gammaherpesvirus 4
[44] = Cytotoxicity against human Raji cells assessed as cell viability at 1000 molar ratio; type: cell-based; conditions: read-out: Activity; procedure, shortened: as §2
[45] = test system: MDA-MB-435; test: Cytotoxicity against human MDA-MB-435 cells after 48 hrs by SRB assay; type: functional; conditions: MDA-MB-435, 48 h
[46] = test system: NCI-H23; test: Cytotoxicity against human NCI-H23 cells after 48 hrs by SRB assay; type: functional; conditions: NCI-H23, 48 h
[47] = test system: HT-29; test: Cytotoxicity against human HT-29 cells after 48 hrs by SRB assay; type: functional; conditions: HT-29, 48 h
[48] = test system: Mus musculus; test: Antiinflammatory activity against TPA-induced ear edema in mouse; type: functional
Procedure, shortened: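 Specific-pathogen-free female ICR mice were housed five per cage at 24 ± 2 °C. Inflammation was induced on the ear with TPA at 1 µg/ear, and the test agent was applied per ear. Ear edema inhibition was expressed as ID50 in mg per ear.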

[49] = test system: EKVX; test: Cytotoxicity against human EKVX cells after 48 hrs by SRB assay; type: functional
[50] = Cytotoxicity against human Raji cells assessed as cell viability at 500 molar ratio; type: cell-based; conditions: read-out: Activity; procedure, shortened: as §2
[51] = test system: MOLT-4; test: Cytotoxicity against human MOLT-4 cells after 48 hrs by SRB assay; type: functional; conditions: MOLT-4, 48 h
[52] = test system: CAKI-1; test: Cytotoxicity against human Caki-1 cells after 48 hrs by SRB assay; type: functional; conditions: CAKI-1, 48 h
[53] = test system: COLO 205; test: Cytotoxicity against human COLO205 cells after 48 hrs by SRB assay; type: functional; conditions: COLO 205, 48 h
[54] = test system: HOP-92; test: Cytotoxicity against human HOP-92 cells after 48 hrs by SRB assay; type: functional; conditions: HOP-92, 48 h
[55] = Cytotoxicity against human Raji cells assessed as cell viability at 100 molar ratio; type: cell-based; conditions: read-out: Activity; procedure, shortened: as §2
[56] = test system: SNB-19; test: Cytotoxicity against human SNB-19 cells after 48 hrs by SRB assay; type: functional; conditions: SNB-19, 48 h

Compound: CC1(C)CC[C@]2(C(=O)O)CC[C@]3(C)C(=CC[C@@H]4[C@@]5(C)CC[C@H](O[C@@H]6O[C@H](C(=O)O)[C@@H](O)[C@H](O[C@@H]7O[C@H](CO)[C@H](O)[C@H](O)[C@H]7O)[C@H]6O[C@@H]6O[C@H](CO)[C@@H](O)[C@H](O)[C@H]6O)C(C)(C)[C@@H]5CC[C@]43C)[C@@H]2C1 [CALENDULAGYCOSIDE B]
- GI50 [1]: > 100 µM
- GI50 [2]: > 100 µM
- GI50 [3]: > 100 µM
- GI50 [4]: > 100 µM
- GI50 [5]: > 100 µM
- GI50 [6]: 53.5 µM
- GI50 [7]: 23 µM
- GI50 [8]: > 100 µM
- viability at 10 molar ratio [9]: > 80%
- GI50 [10]: > 100 µM
- GI50 [11]: > 100 µM
- GI50 [12]: 79.9 µM
- GI50 [13]: 63.5 µM
- GI50 [14]: > 100 µM
- GI50 [15]: > 100 µM
- Activity [16]: 100%
- GI50 [17]: > 100 µM
- GI50 [18]: > 100 µM
- GI50 [19]: 84 µM
- GI50 [20]: 45 µM
- Activity [21]: 40.3%
- GI50 [22]: > 100 µM
- GI50 [23]: > 100 µM
- GI50 [24]: > 100 µM
- GI50 [25]: 20.6 µM
- GI50 [26]: 31 µM
- GI50 [27]: > 100 µM
- GI50 [28]: > 100 µM
- GI50 [29]: > 100 µM
- GI50 [30]: 38.4 µM
- GI50 [31]: 26 µM
- GI50 [32]: > 100 µM
- GI50 [33]: > 100 µM
- GI50 [34]: 50.9 µM
- GI50 [35]: > 100 µM
- GI50 [36]: 81.1 µM
- Activity [37]: 5.1%
- GI50 [38]: 32.3 µM
- GI50 [39]: 97.4 µM
- GI50 [40]: 94.6 µM
- IC50 [41]: 470 molar ratio
- GI50 [42]: > 100 µM
- Activity [43]: 69.2%
- viability at 1000 molar ratio [44]: 70%
- GI50 [45]: > 100 µM
- GI50 [46]: 20.2 µM
- GI50 [47]: 40.9 µM
- ID50 [48]: 0.05 mg
- GI50 [49]: > 100 µM
- viability at 500 molar ratio [50]: > 80%
- GI50 [51]: 86.3 µM
- GI50 [52]: > 100 µM
- GI50 [53]: > 100 µM
- GI50 [54]: > 100 µM
- viability at 100 molar ratio [55]: > 80%
- GI50 [56]: > 100 µM
